From ChEMBL document CHEMBL1159110, “Mevalonate analogues as substrates of enzymes in the isoprenoid biosynthetic pathway of Streptococcus pneumoniae” (Bioorg Med Chem, 2010)
Activity calls are given as the source filed them. The rule behind the calls is not given here.

What was measured:
[1] = system: Streptococcus pneumoniae; test: Activity of Streptococcus pneumoniae mevalonate kinase expressed in Escherichia coli by pyruvate kinase/lactate dehydrogenase coupled assay
Outline: (§1)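 S. pneumoniae MK expressed in E. coli as His6-GST fusion, with tags removed. Lactone analogues were hydrolysed in 2.0 M LiOH (rt, 1 h), titrated to pH 7.0, and used as racemic acids. ADP formation was coupled to NADH oxidation (pyruvate kinase 10.0 units/ml, lactate dehydrogenase 20.0 units/ml), read continuously at 386 nm. Buffer: ATP 4.0 mM, MgCl2 5.0 mM, NADH 0.82 mM, PEP 1.0 mM, KCl 50 mM, β-mercaptoethanol 20.0 mM, Hepes/K+ 50 mM pH 8.0, 25 °C. Progress curves were compared with mevalonate.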

[2] = system: Streptococcus pneumoniae; test: Activity of Streptococcus pneumoniae phosphomevalonate kinase expressed in Escherichia coli by pyruvate kinase/lactate dehydrogenase coupled assay
Outline: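 S. pneumoniae PMK was expressed in E. coli as His6-GST fusion, with tags removed. Substrates were the phosphorylated analogues, compared with phosphomevalonate. ADP formation was linked 1:1 to NADH oxidation via pyruvate kinase (10.0 units/ml) and lactate dehydrogenase (20.0 units/ml), monitored at 386 nm. Conditions: ATP 4.0 mM, MgCl2 5.0 mM, NADH 0.82 mM, PEP 1.0 mM, KCl 50 mM, β-mercaptoethanol 20.0 mM, Hepes/K+ 50 mM pH 8.0, 25 °C.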

[3] = Binding affinity to Streptococcus pneumoniae mevalonate kinase
[4] = system: Streptococcus pneumoniae; test: Activity of Streptococcus pneumoniae mevalonate kinase expressed in Escherichia coli assessed as enzyme activity by pyruvate kinase/lactate dehydrogenase coupled assay relative to mevalonate; outline: as §1

| SMILES | Activity [1] | Activity [2] | Ki [3] | Activity [4] |
| --- | --- | --- | --- | --- |
| CCC(O)(CCO)CC(=O)O (racemic) | Active | Active |  |  |
| C[C@@](O)(CCOP(=O)(O)OP(=O)(O)O)CC(=O)O [DIPHOSPHOMELAVONATE] |  |  | 500 nM |  |
| CC(C)C(O)(CCO)CC(=O)O (racemic) |  |  |  | < 0.0025% |
| O=C(O)CC(O)(CCO)C1CC1 (racemic) | Active | Active |  |  |
| C=CCC(O)(CCO)CC(=O)O (racemic) | Active | Active |  |  |
| CC#CC(O)(CCO)CC(=O)O (racemic) |  |  |  | < 0.0025% |
| CC(C)CC(O)(CCO)CC(=O)O (racemic) | Active | Active |  |  |
| C#CC(O)(CCO)CC(=O)O (racemic) | Active | Active |  |  |
| C=CC(O)(CCO)CC(=O)O (racemic) | Active | Active |  |  |
| CCCCC(O)(CCO)CC(=O)O (racemic) |  |  |  | < 0.0025% |
| CCCC(O)(CCO)CC(=O)O (racemic) | Active | Active |  |  |
| C=C(C)C(O)(CCO)CC(=O)O (racemic) |  |  |  | < 0.0025% |
